From PubChem BioAssay
PfG6PD inh – PfG6PD (Plasmodium falciparum) enzyme inhibition. PfGluPho enzyme, NADPH resazurin-diaphorase fluorescence. inhibition, % at 20 µM. hit rate 0.78% among 350,000. AID 504690;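 active = inhibition reaching at least a set limit at 20 µM in the primary screen, cut at about 59% in these data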;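 also: 0% = DMSO wells with substrate and 100% = DMSO wells lacking glucose-6-phosphate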
G6PDH counter – counter-screen for G6PDH assay hits: L. mesenteroides G6PDH inhibition | Purified L. mesenteroides G6PDH, diaphorase/resazurin coupled fluorescence, 45 min | AID 1020 | inhibition, % at 5 µM | hit rate 0.12% among 200,000; in the data active = inhibition above about 50%
HKDC1 inhibitor – blocks human hexokinase HKDC1 activity; recombinant HKDC1, G6PDH/diaphorase resazurin coupled fluorescence; inhibition, % at 20 µM; hit rate 0.16% among 340,000;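 active = inhibition above about 35% when tested at 20 µM, limit read from the data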;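 also: plate controls were DMSO wells with enzyme for no effect and DMSO wells lacking enzyme for full effect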
Target sequence (Q2TB90 whole entry, looked up): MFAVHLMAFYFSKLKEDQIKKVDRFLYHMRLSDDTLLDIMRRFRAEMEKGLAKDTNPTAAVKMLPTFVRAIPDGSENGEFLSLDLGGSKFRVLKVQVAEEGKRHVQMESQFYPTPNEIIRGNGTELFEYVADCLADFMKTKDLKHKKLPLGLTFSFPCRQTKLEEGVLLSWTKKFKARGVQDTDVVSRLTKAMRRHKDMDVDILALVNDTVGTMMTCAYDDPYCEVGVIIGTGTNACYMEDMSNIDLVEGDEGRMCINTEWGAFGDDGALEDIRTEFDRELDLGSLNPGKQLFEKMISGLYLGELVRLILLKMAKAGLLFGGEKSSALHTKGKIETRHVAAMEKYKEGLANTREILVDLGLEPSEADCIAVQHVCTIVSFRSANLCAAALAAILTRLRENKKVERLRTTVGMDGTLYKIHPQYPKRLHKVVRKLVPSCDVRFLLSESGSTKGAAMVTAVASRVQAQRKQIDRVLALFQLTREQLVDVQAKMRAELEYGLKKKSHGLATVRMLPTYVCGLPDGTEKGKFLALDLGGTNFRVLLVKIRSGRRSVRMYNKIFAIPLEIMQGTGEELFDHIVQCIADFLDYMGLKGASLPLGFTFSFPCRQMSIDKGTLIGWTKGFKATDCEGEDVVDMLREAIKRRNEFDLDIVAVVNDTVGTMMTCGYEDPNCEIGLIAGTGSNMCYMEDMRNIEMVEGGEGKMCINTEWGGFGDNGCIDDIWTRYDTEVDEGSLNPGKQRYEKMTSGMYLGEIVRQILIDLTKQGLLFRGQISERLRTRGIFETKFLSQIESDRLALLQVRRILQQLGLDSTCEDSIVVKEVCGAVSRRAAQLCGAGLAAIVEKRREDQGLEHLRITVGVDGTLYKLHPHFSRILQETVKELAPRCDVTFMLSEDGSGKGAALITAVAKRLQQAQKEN
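Test system: recombinant HKDC1 (HK5) hexokinase enzyme, produced in-house / Doses: 20 µM test compound, 1% DMSO / Timing: 90 min, room temperature / Detection: G6PDH/diaphorase-coupled fluorescence, 1 mM NADP, 100 µM resazurin, 525/613 nm / Control set: DMSO wells with and without enzyme mix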
Diaph inh CS – diaphorase inhibition or chemical oxidation counter-screen; diaphorase resazurin-to-resorufin fluorescence, NADH, 16 min; bacterial (C. kluyveri) enzyme, not human; inhibition, % at 20 µM; hit rate 0.69% among 190,000; AID 1217;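 active = primary screen inhibition at 20 µM above a set limit, cut at about 50% in these data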;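 also: plate controls were DMSO with full reaction for no effect and wells lacking NADH for full effect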
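controls = No-NADH positive control and DMSO neutral control | system = Clostridium kluyveri diaphorase enzyme | timing = reaction incubation of 16 min at room temperature | signal = resorufin fluorescence 544/590 nm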
Diaphorase act – diaphorase activation or chemical reduction counter-screen; hit rate 0.005% among 190,000; activation factor at 20 µM; Diaphorase/resazurin coupled assay, resorufin fluorescence, 16 min; active compounds read high; 1 = vehicle wells, 0 = NADH-free wells;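 active = diaphorase activity raised at least twofold by the compound at 20 µM; inactive = activation factor below 2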
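Material: purified diaphorase enzyme from Clostridium kluyveri / Medium: HEPES pH 7.4 buffer with MgCl2 and Tween 20 / Schedule: enzyme reaction of 16 min at room temperature / Measured by: resorufin fluorescence, excitation 544 nm, emission 590 nm / Evaluation: rise in resorufin formation, marking diaphorase activation or chemical reduction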
An asterisk follows results filed as active; · = no result shown. Only some compounds are listed: those with a hit (about 1.3% of all), similar ones and a draw of the others.

SMILES	PfG6PD inh	G6PDH counter	HKDC1 inhibitor	Diaph inh CS	Diaphorase act
CC(=O)NC1=C(N(C)C2CCS(=O)(=O)C2)C(=O)c2ccccc2C1=O (stereo not drawn)	97.3*	47.2	39.4*	62.0*	0.4
Cc1ccc2nccc(C(=O)N3CCCC(Nc4ccc(F)cc4)C3)c2c1 (stereo not drawn)	12.9	·	-4.6	·	·
Nc1nonc1-c1nc2ccccc2n1CC(=O)O	-5.4	0.4	-3.6	8.1	0.9
O=c1c2ccccc2sn1-c1cc(S(=O)(=O)N2CCOCC2)ccc1N1CCOCC1	111.3*	7.3	-0.5	4.1	1
Cc1ccc(C2=NN(C(=O)CSc3nccn3C)C(c3ccco3)C2)cc1 (stereo not drawn)	5.0	·	0.0	·	·
Fc1ccccc1NC(=S)Nc1cccc2cnccc12	57.5	30.4	7.7	49.4	0.5
Nc1c(C(=O)NCC2CCCO2)sc2nc3c(c(-c4ccco4)c12)CC/C3=C\c1ccco1 (stereo not drawn)	30.8	8.9	34.8	89.3*	0.1
Cc1ccc(CNC(=O)CNC(=O)c2ccc(C(C)(C)C)cc2)n1C	0.8	·	-0.5	·	·
O=C(/C=C/c1ccco1)Nc1cccc2cccnc12	10.8	-7.6	21.1	63.3*	0.4
CC(C)CC(=O)Nc1nnc(SCC(=O)Nc2nccs2)s1	-28.8	·	-11.1	·	·
COc1ccccc1C(NC(C)=O)c1cc(Cl)c2cccnc2c1O (stereo not drawn)	42.8	·	-21.6	·	·
COC(=O)c1ccc(Sc2ccc(C)cc2)c(N)c1	44.8	-2.4	-0.7	14.1	0.9
Cc1noc(C)c1NC(=O)Nc1ccc2c(c1)C(=O)N([C@H](C)CO)C[C@H](C)[C@H](CN(C)C)O2	-0.8	·	-4.0	·	·
O=C(N=Nc1ccc(NOC(=O)c2ccccc2Br)cc1)c1ccccc1O	·	-2.0	·	64.7*	0.4
CCOC(=O)C1=C(O)/C(=C\c2ccc(CNS(=O)(=O)c3ccc(Br)cc3)o2)N=C1C	23.7	-4.4	-11.2	52.5*	0.5
CN(C)c1ccc(N=Cc2cccn2C)cc1	77.4*	·	8.1	·	·
COc1cc(NC(C)=O)c2ncccc2c1[N+](=O)[O-]	50.4	15.6	15.6	61.3*	0.4
COc1ccc(C2CC(=O)N3CN(c4ccc(C)c(Cl)c4)CSC3=C2C#N)cc1 (stereo not drawn)	70.5*	14.0	17.6	50.0*	0.5
S=c1[nH]nc(-c2ccco2)n1-c1ccccc1Cl	16.7	7.8	-4.1	16.2	0.8
Cc1ccc(Nc2nnns2)cc1C	59.1*	-6.4	0.8	19.5	0.8
O=C1C=C(c2ccc(C(=O)O)c(Cl)c2)C[C@@H](c2ccc3c(c2)OCO3)C1	-2.6	·	10.1	·	·
CCOc1cc([N+](=O)[O-])cc(/C=C2/NC(=O)N(Cc3ccccc3F)C2=O)c1O	-9.1	7.0	8.7	56.4*	0.4
COc1cccc(OC)c1OCCCN1CCC(Cc2ccccc2)CC1	2.2	·	-6.4	·	·
Cc1nc2ccc(NC(=S)NCCCO)cc2nc1C	15.3	55.9*	10.2	25.4	0.7
Cc1ccc(NC2=C(N3CCCCC3)C(=O)c3ccccc3C2=O)cc1	38.4	55.9*	11.2	11.6	0.9
SMILES	PfG6PD inh	G6PDH counter	HKDC1 inhibitor	Diaph inh CS	Diaphorase act
Cc1ccc(C)c(C(=O)OCC(=O)Nc2cccc(S(=O)(=O)N3CCCCC3)c2)c1	0.7	·	3.2	·	·
Nc1[nH]n2c(=O)cc(-c3ccccc3)nc2c1N=Nc1ccc(S(N)(=O)=O)cc1	-15.9	12.2	8.5	89.7*	0.1
CC(C)N1CCc2c(sc(NC(=O)c3cc4cc([N+](=O)[O-])ccc4s3)c2C(N)=O)C1	18.0	-4.4	24.3	66.9*	0.3
O=C(O)COc1ccccc1C(Nc1ccccn1)c1cc(Cl)c2cccnc2c1O (stereo not drawn)	-26.2	17.4	-10.2	51.1*	0.5
CCOc1cc(/C=N/O)ccc1OS(=O)(=O)c1ccc(C)cc1	15.0	8.0	0.8	18.3	0.8
Oc1c(CN2CCN(c3ccccn3)CC2)cc(Cl)c2cccnc12	-20.7	-22.2	-3.0	53.0*	0.5
